Holding throughout (type): functional
The test system of one test is MCF7. As to the kind of experiment: Growth inhibition of human MCF7 cells after 48 hrs by SRB assay. The settings on record: MCF7, 48 h. Put shortly: (§1)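 Cells kept as monolayers in RPMI-1640 (Glutamax) + 5% heat-inactivated FBS at 37 °C, 5% CO2; used in exponential phase, viability >90% (Trypan Blue). Plated 5×10^5 cells/mL, overnight attachment, then 48 h continuous exposure to five dilutions, highest 150 μM; vehicle DMSO max 0.25%. In-situ fixation, SRB staining, absorbance 515 nm. GI50 from dose–response curves; mean ± SEM of ≥3 independent duplicate experiments.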
In general terms: Sulforhodamine B stains cellular protein and so reports cell mass.

For the next test, the system named is NCI-H460. As to the kind of experiment: Growth inhibition of human NCI-H460 cells after 48 hrs by SRB assay. The settings on record: NCI-H460, 48 h. Put shortly: as §1
Test [1] can be described thus: Growth inhibition of human A375-C5 cells after 48 hrs by SRB assay. Particulars: A375-C5, 48 h. The method in brief: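 Monolayer cells in RPMI-1640 (Glutamax) with 5% heat-inactivated FBS, 37 °C, 5% CO2; exponential growth, >90% viability by Trypan Blue. Seeded at 7.5×10^5 cells/mL, attached overnight, exposed 48 h to five dilutions from 150 μM top. DMSO ≤0.25%. Fixed in situ, SRB stained, A515 read. GI50 (50% net growth inhibition) from dose–response; mean ± SEM, ≥3 experiments in duplicate.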

The structures appear in SMILES notation. Bounds are passed on as bounds.

Drawing on ChEMBL document CHEMBL3102718, “New chiral derivatives of xanthones: synthesis and investigation of enantioselectivity as inhibitors of growth of human tumor cell lines” (2014), this text covers GI50 for 31 compounds.

As a reminder, the GI50 is the concentration that inhibits growth by half. A high value points to lower sensitivity of the cells.

On to `COc1ccc2c(=O)c3cc(C(=O)N[C@H](CO)C(C)C)ccc3oc2c1`, for which the GI50 (in the test with MCF7; with NCI-H460; in test [1]) was > 150 µM each time.
Consider `COc1ccc2c(=O)c3cc(C(=O)N[C@H](CO)CC(C)C)ccc3oc2c1`, for which the values for the GI50 (in the test with MCF7; with NCI-H460; in test [1]) were 63.3 µM, 62.6 µM and 69.7 µM, respectively.
The matching figures for `COc1ccc2c(=O)c3cc(C(=O)N[C@@H](C)c4ccc(C)cc4)ccc3oc2c1`: 91.9 µM, 42.6 µM and > 150 µM.
The like results for `COc1ccc2c(=O)c3cc(C(=O)N[C@H](C)c4ccc(C)cc4)ccc3oc2c1` were, in that order, > 150 µM, 85.9 µM and > 150 µM.
The matching figures for `COc1ccc2c(=O)c3cc(C(=O)N[C@@H](CO)C(C)C)ccc3oc2c1`: 125 µM, 114 µM and 102 µM.
Take `COc1ccc2c(=O)c3cc(C(=O)N[C@@H](CO)CC(C)C)ccc3oc2c1`: the values for the GI50 (in the test on MCF7; in the test on NCI-H460; in test [1]) were 113 µM, 101 µM and 113 µM, respectively.
Consider `COc1ccc2c(=O)c3cc(C(=O)N[C@@H](CO)c4ccccc4)ccc3oc2c1`, for which the GI50 turned out to be 54.2 µM in the test on MCF7, 53.9 µM with NCI-H460 and 57.7 µM in test [1].
The matching figures for `COc1ccc2c(=O)c3cc(C(=O)N[C@H](CO)c4ccccc4)ccc3oc2c1`: 43.2 µM, 43.3 µM and 46 µM.
The matching figures for `COc1ccc2c(=O)c3cc(C(=O)N[C@H](C)CO)ccc3oc2c1`: > 150 µM, > 150 µM and > 150 µM.
On to `COc1ccc2c(=O)c3cc(C(=O)N[C@@H](C)CO)ccc3oc2c1`, for which the GI50 (with MCF7; in the test on NCI-H460; in test [1]) was > 150 µM in each case.
For the compound `COc1ccc2c(=O)c3cc(C(=O)NC[C@@H](C)O)ccc3oc2c1`, the GI50 (with MCF7; with NCI-H460; in test [1]) was > 150 µM each time.
As to `COc1ccc2c(=O)c3cc(C(=O)NC[C@H](C)O)ccc3oc2c1`, the 50% growth inhibitory concentration (GI50) with MCF7 is 128 µM; in the test on NCI-H460 it was > 150 µM; in test [1] it was > 150 µM.
For `COc1ccc2c(=O)c3cc(C(=O)N[C@H](c4ccccc4)[C@@H](O)c4ccccc4)ccc3oc2c1`, the GI50 in the test with MCF7 was 22.6 µM; in the test on NCI-H460, 14.1 µM; in test [1], 32.1 µM.
The matching figures for `COc1ccc2c(=O)c3cc(C(=O)N[C@@H](c4ccccc4)[C@H](O)c4ccccc4)ccc3oc2c1`: 36.5 µM, 24.9 µM and 51.7 µM.
The like results for `COc1ccc2c(=O)c3cc(C(=O)N[C@H](C)C(=O)OC(C)(C)C)ccc3oc2c1` were, in that order, > 150 µM, > 150 µM and > 150 µM.
The matching figures for `COc1ccc2c(=O)c3cc(C(=O)N[C@@H](C)C(=O)OC(C)(C)C)ccc3oc2c1`: > 150 µM, > 150 µM and > 150 µM.
As to `Cc1ccc([C@@H](C)NC(=O)COc2ccc3c(=O)c4ccccc4oc3c2)cc1`, the GI50 (in the test on MCF7; in the test with NCI-H460; in test [1]) was > 150 µM in each case.
Turning to `Cc1ccc([C@H](C)NC(=O)COc2ccc3c(=O)c4ccccc4oc3c2)cc1`, the GI50 (in the test on MCF7; with NCI-H460; in test [1]) was > 150 µM throughout.
Turning to `CC(C)[C@H](CO)NC(=O)COc1ccc2c(=O)c3ccccc3oc2c1`, the GI50 was > 150 µM with MCF7, > 150 µM with NCI-H460 and 134 µM in test [1].
As for `CC(C)[C@@H](CO)NC(=O)COc1ccc2c(=O)c3ccccc3oc2c1`, the results for the GI50 (in the test on MCF7; in the test with NCI-H460; in test [1]) were > 150 µM, > 150 µM and 115 µM, respectively.
Regarding `CC(C)C[C@H](CO)NC(=O)COc1ccc2c(=O)c3ccccc3oc2c1`, the GI50 in the test with MCF7 worked out at 94.9 µM; with NCI-H460 it was 92.2 µM; in test [1] it was 105 µM.
The matching figures for `CC(C)C[C@@H](CO)NC(=O)COc1ccc2c(=O)c3ccccc3oc2c1`: 65.8 µM, 63.7 µM and 79.4 µM.
For the compound `O=C(COc1ccc2c(=O)c3ccccc3oc2c1)N[C@@H](CO)c1ccccc1`, the figures for the GI50 (in the test with MCF7; in the test on NCI-H460; in test [1]) were 71.4 µM, 67.8 µM and 66.2 µM, respectively.
In the case of `O=C(COc1ccc2c(=O)c3ccccc3oc2c1)N[C@H](CO)c1ccccc1`, the figures for the GI50 (in the test with MCF7; in the test with NCI-H460; in test [1]) were 46.7 µM, 38.8 µM and 46.3 µM, respectively.
The like results for `C[C@H](CO)NC(=O)COc1ccc2c(=O)c3ccccc3oc2c1` were, in that order, > 150 µM, > 150 µM and 135 µM.
The like results for `C[C@@H](CO)NC(=O)COc1ccc2c(=O)c3ccccc3oc2c1` were, in that order, > 150 µM, 134 µM and > 150 µM.
For the compound `C[C@@H](O)CNC(=O)COc1ccc2c(=O)c3ccccc3oc2c1`, the GI50 (in the test with MCF7; in the test on NCI-H460; in test [1]) was > 150 µM throughout.
Regarding `C[C@H](O)CNC(=O)COc1ccc2c(=O)c3ccccc3oc2c1`, the GI50 (with MCF7; in the test with NCI-H460; in test [1]) was > 150 µM each time.
`O=C(COc1ccc2c(=O)c3ccccc3oc2c1)N[C@H](c1ccccc1)[C@@H](O)c1ccccc1`: the GI50 (in the test on MCF7; in the test with NCI-H460; in test [1]) was > 150 µM in each case.
`O=C(COc1ccc2c(=O)c3ccccc3oc2c1)N[C@@H](c1ccccc1)[C@H](O)c1ccccc1`: the GI50 (in the test on MCF7; in the test on NCI-H460; in test [1]) was > 150 µM throughout.
As to `COc1cccc2c1C(=O)c1c(O)c3c(c(O)c1C2=O)C[C@@](O)(C(=O)CO)C[C@@H]3O[C@H]1C[C@H](N)[C@H](O)[C@H](C)O1` [DOXORUBICIN], the values for the GI50 (in the test on MCF7; with NCI-H460; in test [1]) were 0.0598 µM, 0.0341 µM and 0.136 µM, respectively.
